Assay results: the RNAGym collection of RNA variant scans (doi:10.1126/science.aae0568)
Fewer inactive variants are shown than the library holds.

B1: tRNA (parent)
chain: GUUCCGUUGGCGUAAUGGUAACGCGUCUCCCUCCUAAGGAGAAGACUGCGGGUUCGAGUCCCGUACGGAACG

Variants of: B1
Assay: yeast fitness relative to wild type (ratio to wild type); higher = fitter; tRNA-Arg(CCU), competitive growth, 37 C, YPD
Outline: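 Gene amplicons from the start population and from each of six end populations were read by 100-nucleotide paired-end sequencing. Those end populations came from pooled Saccharomyces cerevisiae strains carrying tRNA-Arg(CCU) gene variants at the native locus, competed in YPD at 37°C for 24 hours. Fitness relative to wild type was worked out from changes in genotype frequencies. Genotypes needed ≥ 100 starting reads, and estimates < 0.5 were set to 0.5.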

Variant	yeast fitness
GUUCCGUUGGCAUAAUGGCAACGCGUCCCCCUCCUAAGGAGAAGACUGCGGGUUGGAGUCCCGUACGGAACG [G12A U19C U28C C55G]	≤ 0.5
GUUCGGAUGGCGUAAUGGUAAUGCGUCUCACUCCUAAGGAGAAGACUGGGGGUUUGAGUCCCGUACGGAACG [C5G U7A C22U C30A C49G C55U]	0.552
GUUCCGUUGACGUAAUGGUAACGCGUCUCCCUCCUGACGAGAAGACUGCGGGUUCGAGUCCCGUACGGAACG [G10A A36G G38C]	≤ 0.5
GUUCCGUUGGCGUAAUGGUAACGGGUCUCCCUCCUAAGGAGAAGACUGCGGGUUCGAGUCCCGUACGGGACG [C24G A69G]	0.503
GUUCCGUUGGCGAAAUGGUAACGCGUCUCCCUCGUAAGGAGAAGACUGCGGGUUCGAGUCUCGUACGGAACG [U13A C34G C61U]	≤ 0.5
GUUCCGUUGGCGUAAUGGUAACGCGUCUCCCUCCUAAGGAGUAGACUGAGGGUUCCAGUCCCGUGCGGAACG [A42U C49A G56C A65G]	≤ 0.5
GUUCCGUUGGCGUAAUGGUAACGCGUCUCGCUCCUAAGGAGAAGACUGCGGGUUCGAGUCCCGUUCGGAACG [C30G A65U]	0.589
GUUCGGUUGGUGUAAUGGUAACGCGUCUCCCUCCUAUGGAGAAGACUGCGGGUUCGAGUCCCGUACGGAACG [C5G C11U A37U]	≤ 0.5
GUUGCGUUGGCCUAAUGGUAACGCGUCUCCCUCCUAAGGGGAAGACUGCGGGUUCGAGUCCCGUACGGAACG [C4G G12C A40G]	≤ 0.5
GUUCCGUUGGCGUAAUGGUAACGCGUCUCCCUCCUAAGGAGCAGAGUGCGGGUUCGAGUCCCGUACCGAACG [A42C C46G G67C]	0.612
GUUCGGUUGGCGAAAUGGAAACGCGUCUCUCUCCUAAGGAGAAGACUGCGGGUUCGAGUCCCGUACGGAACG [C5G U13A U19A C30U]	0.573
GUUCCGUUGGCGUAAAGGUAACGCGUCUCCCUCCUAAGGAGAAGACUGCGGGUUCGAGUACCGUACGGAACG [U16A C60A]	0.668
GUUUCGAUGGCGUAAUGGUAACGCGUCUCCCUCCUAAGGAGAAGACUGCGGGUUCGAGUCCGGUACGGAACG [C4U U7A C62G]	≤ 0.5
GUUCCGUUGGCGUAAUGGUAACGCGUCUCCCUCCUAUGGAGAAGACUGCGGGUUCGAGUCCCGUACGGUACG [A37U A69U]	0.723
GUUCCGUUGGCAUAAUGGUAACGCGUCUCCCUCCUAAGGAGAAGACUACGGGUUCGAGUCCCGUAUAGAACG [G12A G48A C66U G67A]	≤ 0.5
GUUCCGUUGGCGUAAUGGUAACGCGUCUCUCUCCUAAGGAGAAGACUGGGGGUACGAGUCCCGUACGGAACG [C30U C49G U54A]	≤ 0.5
GUUCCGUUGGCGUAAUGGUAACGCGUCUCCCUACUAAGGAGAAGACUGCGGGAUCGAGUCCCGUACGGAACG [C33A U53A]	≤ 0.5
GUUCCGUUGGCGUAAUGGUAACGCGUCUCCCUCGUAAGGAGGAGACUGCGGGUUCGAGUCCCGUAUGGAACG [C34G A42G C66U]	1.03
GUUCCGUUGGUAUAAUGGUAACGCGUCUCCCUCCUAAGGAGAAGACUGCGGGUUCGAGUCUCGUACGGAACG [C11U G12A C61U]	0.511

Variant	yeast fitness
GUUCCGUUGGCGUAAUGGUAACGCGUCUCCCUCCUAAGGAGAUGACUGCGGGUUCGAGACACGUACGGAACG [A43U U59A C61A]	0.629
GUUCCGUAGGCGUAAUGGUAAGGCAUAUCCCUUCUAAGGAGAAGACUGGGGGUUCGAGUCCCGUCCGGAACG [U8A C22G G25A C27A C33U C49G A65C]	0.608
GUUCCGUUGGCGUAAUGGUAACGCGUCUCCCUGCUAAGGAGUAGACUGCGGGUUCGAGUGCCGUACGGAACG [C33G A42U C60G]	≤ 0.5
GUUCCGUUGGCGUAAUGGUAACGCGUCGCCCUGCUAAGGAGAAGACUGCGGGUUCGAGUCCCGUACGCAACG [U28G C33G G68C]	≤ 0.5
GUUCCGCUGGCGUAAUGGUAACGCGUCUCCCUCCUAAGGAGCAGACUGCGGGAUCGAGUCCCGUACGGAACG [U7C A42C U53A]	≤ 0.5
GCUCCGUUGGCGUAAUGGUAACGCGUCUCUCUCCUAAGGAGAAGACUGCGGGUUCGAGUCCCGUACGGAACG [U2C C30U]	0.967
GUUGCGUUGGCGUAAUGCUAACGCGUCUCCCUCCUAAGGAGAAGACUGCGGGUUCGAGUCCCGAACGGAACG [C4G G18C U64A]	≤ 0.5
GUUCCGCUGGCGUAAUGGUAACGCGUCUGCCUCCUAAGAAGAAGACUGCGGGUUCGAGUCCCGUACGGAACG [U7C C29G G39A]	≤ 0.5
GAUCCGUUGGCGUAAUGGUGACGCGUCUCCCUCCUAAGGAGAAGACUGCGGGUUGGAGUCCCGUACGGAACG [U2A A20G C55G]	0.537
GUUCCGUUGGCGUAUUGGUAACGCGUCUCCCUCCUGUGGAGAAGACUGCGGGUUCGAGUCCCGUUCGGAACG [A15U A36G A37U A65U]	≤ 0.5
GUUCCGUUGGCGUAAUGGUAACGCGUCUCCCACCUAAGGAGAAGACUGCGGGUUCGAGUCGCGUACGGAACG [U32A C61G]	0.526
GUUACGUUGGCGUAAUGGUAACGCGUCUGCCUCCUUAGGAGAAGACUGCGGGUUCGAGUCCCGUGUGGAACG [C4A C29G A36U A65G C66U]	≤ 0.5
GUUCCGUUGGCGUAAUGGUAACGUGUCUCCCUCCUAAGGAGAAGACUGCGGGUUCGAAUCCCGUCCGGAACG [C24U G58A A65C]	0.707
GUUCCGUUGGCGUAAUGGUAACGCGUAUCCCUCCUUAGGAGAAGACUGCGGGUUCGAGUCCCGUACGGAACG [C27A A36U]	0.802
GUUCCGUUGGCGUAAUGGUAACGCGUCUCCCUCCUCAGGAGAAGACUGCGGGUUCGAGUCGCGUACGGACCG [A36C C61G A70C]	0.569
GUUCCGUUGGCGUAAUGCUAACGCGUCUCCCUCCUAAGGAGAAGCCUGCGGGUUCGAGUCCCGUUCGGAACG [G18C A45C A65U]	≤ 0.5
GUUCCGUUGGCGUAAUGGUAAAGCGUCUCGCUCCUAAGGAGAAGACUGCGGGUUCGAGUCCCGUACGGAACG [C22A C30G]	0.636
GUUCCGUUGGCGUAAUGGUAACGCGUCUCCCUCCUAAGGAGAAGACUCCGGGUUCGAGUCCUGUACGGCACG [G48C C62U A69C]	0.701
GUUGCGUUGGCGUAAUGGAAACGCGUCUGCCUCCUAAGGAAAAGAUUGCGGGUCCGAGUACCGUACGGAACG [C4G U19A C29G G41A C46U U54C C60A]	0.737
